Here are results for two compounds from ChEMBL document CHEMBL4342502, “Synthesis and Antichlamydial Activity of Molecules Based on Dysregulators of Cylindrical Proteases” (J Med Chem, 2020).

The test system of data set [1] is Staphylococcus aureus. In words: Antibacterial activity against Staphylococcus aureus JE2 assessed as bacterial death up to 256 ug/ml measured after 16 hrs by broth microdilution method. The format is functional, organism-based. In short, it runs like this:
(§1)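 Broth microdilution in Mueller Hinton broth, triplicate. Direct colony suspension at 1.5 x 10^8 CFU/mL diluted to ~10^5 CFU/mL. Serial dilutions made from DMSO stocks at 1 mg/mL; vancomycin positive control, blank medium negative control. Incubated 16 h at optimum temperature. MIC is the lowest concentration without visible growth at 600 nm; mean of triplicate determinations.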

For data set [2], the system named is Chlamydia trachomatis. In words: Activation of recombinant Chlamydia trachomatis Serovar LGV-L2 C-terminal 6xhis-tagged ClpP1 expressed in Escherichia coli assessed as induction of casein degradation at 0.1 to 1 uM using FITC-labelled casein as substrate pretreated with enzyme for 30 mins followed by substrate addition and measured every 3 mins for 3 hrs in absence chaperone by fluorescence based tecan-plate reader assay. In short, it runs like this: (§2)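 Recombinant C-terminal His6-tagged ClpP, expressed in a clpAPX-null E. coli strain and purified (mammalian ClpP without mitochondrial signal, codon-optimized). ClpP at 1 or 0.1 μM (E. coli), 1 μM (human, mouse) or 6 μM (chlamydial ClpP1 and ClpP2) preincubated with compound or DMSO, 30 min, 32 °C, in HEPES pH 7.6/KCl/MgCl2/DTT/glycerol buffer. 20 μM FITC-casein then added. Fluorescence (ex 490/em 525 nm) read every 3 min for 3 h. At least three runs on at least two protein preparations.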

Data set [3] can be described thus: Toxicity in Drosophila melanogaster assessed as survival rate at 0.25 to 1 mM. Conditions: 1000 µM. The procedure, abridged: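 Drosophila SMART assay using third-instar larvae (72 ± 4 h) from ST and HB crosses. Larvae exposed in hydrated instant mashed-potato medium at 0.25, 0.5 and 1.0 mM final. Vehicle control: water with 1% Tween-80 and 3% ethanol. Survival of treated groups compared statistically with the vehicle control.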

Data set [4] deals with Escherichia coli. In words: Antibacterial activity against Escherichia coli K12 assessed as bacterial death up to 256 ug/ml measured after 16 hrs by broth microdilution method. Conditions: K-12. Format: functional, organism-based. The procedure, abridged:
as §1
Background: Dilution methods test growth across graded concentrations, often in twofold steps.

A short description of data set [5]: Drug metabolism in human liver microsomes assessed as amount of drug modified at 1 ug/ml […] in presence of NADPH by LC-MS/MS analysis. The note with it: read-out: Drug metabolism. Format: ADME, Microsome.
Data set [6] in a line: Mutagenicity in Drosophila melanogaster somatic cells assessed as frequency of clone formation in HB crosses at 0.25 to 1 mM by SMART assay. Conditions: 1000 µM. The format is ADME. In short, it runs like this: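 Drosophila SMART wing-spot assay, ST and HB crosses. Third-instar larvae (72 ± 4 h) placed on hydrated instant mashed potato medium containing compound at 0.25, 0.5 or 1.0 mM final. Negative control: water with 1% Tween-80 and 3% ethanol. Statistics by Frei and Würgler two-sided U test, P≤0.05.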

Data set [7] relates to Staphylococcus aureus. The data set is described as follows: Antibacterial activity against Staphylococcus aureus JE2 assessed as bacterial growth inhibition at 32 ug/ml measured after 16 hrs by broth microdilution method. Format: functional, organism-based. In short, it runs like this:
as §1

For data set [8], the system named is Chlamydia trachomatis. In words: Anti-chlamydial activity against Chlamydia trachomatis Serovar LGV-L2 infected in Hep2 cells assessed as inhibition of chlamydial inclusion at 50 ug/ml treated at 8 hrs post infection and measured at 24 hrs post-infection by immunofluorescence assay. Format: functional, organism-based. The procedure, abridged: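 HEp-2 cells infected with C. trachomatis serovar L2. Compounds at 50 μg/mL added 8 hpi; inclusion number and size assessed by immunofluorescence at 24 hpi against untreated cells. Cell morphology and viability checked by phase-contrast microscopy.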

For data set [9], the system named is Staphylococcus aureus. The data set is described as follows: Antibacterial activity against methicillin-resistant Staphylococcus aureus ATCC 43300 assessed as bacterial growth inhibition at 32 ug/ml measured after 16 hrs by broth microdilution method. Format: functional, organism-based.
Data set [10] is described as follows: Stability of compound in human liver microsomes at 1 ug/ml measured up to 60 mins in absence of NADPH by LC-MS/MS analysis. The note with it: 1 h. The format is ADME, Microsome. In short, it runs like this: (§3)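 Human liver microsomes (1.0 mg/mL protein) in 100 mM phosphate pH 7.4 with 10 mM MgCl2 and 2 mM NADPH, preincubated 10 min at 37 °C. Reaction started with compound at 1 μg/mL. Sampled at 0, 5, 15, 20, 30, 45 and 60 min and quenched in methanol with internal standard. Controls: no NADPH (negative), testosterone (positive). Analysed by LC-MS/MS, triplicate.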
(Liver microsomes are a subcellular fraction often used to study metabolism.)

Data set [11] is described as follows: Half life in human liver microsomes at 1 ug/ml measured up to 60 mins by LC-MS/MS analysis. The format is ADME, Microsome. Conditions: microsomes, 1 h. In short, it runs like this:
as §3

A short description of data set [12]: Activation of recombinant human C-terminal 6xHis-tagged ClpP expressed in Escherichia coli assessed as induction of casein degradation at 0.1 to 1 uM using FITC-labelled casein as substrate pretreated with enzyme for 30 mins followed by substrate addition and measured every 3 mins for 3 hrs in absence of AAA+ chaperone by fluorescence based tecan-plate reader assay. The procedure, abridged:
as §2

For a further data set, the system named is HeLa 229. The data set is described as follows: Cytotoxicity against human HeLa 229 cells assessed as reduction in cell viability at 50 ug/ml after 24 hrs by CCK-8 assay. Conditions: hela 229, 24 h. Format: cell-based. The procedure, abridged:
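HeLa 229 and HaCaT cells in DMEM with 10% FBS and 1% penicillin/streptomycin, 37 °C, 5% CO2, seeded at 5000 cells/well. Next day treated with 50 μg/mL in triplicate, with matching DMSO controls. After 24 h, CCK-8 added for 2 h; corrected absorbance read at 450 nm.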

In data set [13] the test system is Escherichia coli. The data set is described as follows: Antibacterial activity against Escherichia coli ATCC 25922 assessed as bacterial growth inhibition at 32 ug/ml measured after 16 hrs by broth microdilution method. Format: functional, organism-based.
The test system of the next data set is Klebsiella pneumoniae. The data set is described as follows: Antibacterial activity against Klebsiella pneumoniae ATCC 700603 assessed as bacterial growth inhibition at 32 ug/ml measured after 16 hrs by broth microdilution method. Format: functional, organism-based.
Data set [14] is described as follows: Stability of the compound in simulated gastric fluid at 50 uM and pH 1.2 at 37 degree C measured up to 120 mins by HPLC-ESI/MS analysis. The note with it: simulated gi fluid, pH 1.2, 2 h.
Data set [15] has as its system Chlamydia trachomatis. The data set is described as follows: Anti-chlamydial activity against Chlamydia trachomatis Serovar LGV-L2 infected in Hep2 cells assessed as reduction in chlamydial infectivity by measuring decrease in inclusion forming units at 50 ug/ml treated at 8 hrs post-infection and 24 hrs later re-infecting fresh Hep2 cells monolayer with infected cells and measured at 24 hrs post re-infection by immunofluorescence staining based microscopy analysis. Format: functional, organism-based. The procedure, abridged:
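HEp-2 cells in DMEM with 10% FBS, infected with C. trachomatis L2 at MOI 1. Compounds added 8 hpi in triplicate; DMSO stocks at 50 mg/mL. At 24 hpi lysates collected in sucrose storage medium, frozen at −80 °C, and used to infect fresh HEp-2 monolayers in 10-fold dilutions. After 24 h, stained with goat anti-MOMP and Alexa488 secondary. Inclusions counted in 15 fields at 20x; IFU = mean count per field corrected for dilution.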

Data set [16] concerns Escherichia coli. The data set is described as follows: Antibacterial activity against Escherichia coli K12 assessed as bacterial growth inhibition at 32 ug/ml measured after 16 hrs by broth microdilution method. Format: functional, organism-based. The note with it: K-12. The procedure, abridged: as §1
A further data set deals with Candida albicans. The data set is described as follows: Antifungal activity against Candida albicans ATCC 90028 assessed as fungal growth inhibition at 32 ug/ml measured after 16 hrs by broth microdilution method. Format: functional, organism-based.

Active and inactive are the calls of the source. The calls are words filed in the database; no cut-off is given here.

Turning to `CC(C)(C(=O)N1CCN(Cc2ccc(Cl)cc2)CC1)S(=O)(=O)c1ccc(C(F)(F)F)cn1`, the result with Staphylococcus aureus [1], in the data set on Chlamydia trachomatis [2] and with Escherichia coli [4] was inactive. In addition, the Activity entry in [3] is reported as “Non-Toxic”; in [6] it was “Non-Toxic”; in data set [12], “Not Active”; in the data set with HeLa 229, “Non-Toxic”. Besides, the metabolised at 10 min, 1 ug/ml in data set [5] came to 90%. Also, the inhibition result in the data set with Staphylococcus aureus [7], in the data set with Staphylococcus aureus [9], with Escherichia coli [13], in the data set with Klebsiella pneumoniae, in the data set with Escherichia coli [16] and with Candida albicans was “inactive” throughout. Moreover, the inhibition result with Chlamydia trachomatis [8] and with Chlamydia trachomatis [15] was “Active” in each case. The Stability result in data set [10] and in [14] was “Stable” in each case. Moreover, in data set [11], the t1/2 is less than 2 min.
Consider `CC(C)(C(=O)NCCCc1ccccc1)S(=O)(=O)c1ccc(C(F)(F)F)cc1`, for which the result in the data set on Staphylococcus aureus [1] and with Escherichia coli [4] was inactive. For the same compound, the outcome with Chlamydia trachomatis [2] was Active. For the same compound, the Activity entry in data set [3] is on record as “Non-Toxic”; in data set [6], “Non-Toxic”; in data set [12], “Active”; with HeLa 229 it was “Toxic”. In data set [5], the metabolised at 10 min, 1 ug/ml stood at 90%. The inhibition result in the data set with Staphylococcus aureus [7], in the data set with Staphylococcus aureus [9], in the data set on Escherichia coli [13], with Klebsiella pneumoniae, in the data set on Escherichia coli [16] and with Candida albicans was “inactive” throughout. Further, the inhibition result with Chlamydia trachomatis [8] and in the data set on Chlamydia trachomatis [15] was “Active” in each case. Also, the Stability entry in data set [10] and in data set [14] was “Stable” in each case. This compound also showed a t1/2 in data set [11] of 6.13 min.
